Drawing on ChEMBL document CHEMBL2016546, “Synthesis, characterization, molecular docking and cytotoxic activity of novel plumbagin hydrazones against breast cancer cells” (Bioorg Med Chem Lett, 2012), this text covers IC50, logP and inhibition for five molecules.

The term IC50 denotes the concentration that gives 50% inhibition. A high value points to a need for much substance. Usually logP stands for a log measure of how a compound divides between an organic and an aqueous phase.

One data set deals with MDA-MB-468. The data set can be described thus: Antiproliferative activity against ER-negative human MDA-MB-468 cells after 48 hrs by MTT assay. Type of data set: functional, cell-based. Particulars: MDA-MB-468, 48 h. The method in brief:
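MDA-MB-468 cells plated at 3 × 10³/well in medium containing 10% fetal calf serum, penicillin (50 U/mL) and streptomycin, at 37 °C under 5% CO₂. DMSO-dissolved compounds were added 24 h post-seeding and exposure lasted 48 h. MTT (0.5 mg/mL) was applied for 2 h at 37 °C, then DMSO for 30 min at room temperature. Eight wells per treatment, at least three independent repeats.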
On the technique in general: Tetrazolium assays rely on reduction of a dye to a coloured formazan, in cell work by metabolically active cells.

A further data set deals with MDA-MB-231. As to the kind of experiment: Antiproliferative activity against ER-negative human MDA-MB-231 cells after 48 hrs by MTT assay. Particulars: MDA-MB-231, 48 h.
Another data set has as its system MCF7. The data set can be described thus: Antiproliferative activity against ER-positive human MCF7 cells after 48 hrs by MTT assay. Particulars: MCF7, 48 h.
The nature of data set [1]: Partition coefficient, log P pf the compound. Type of data set: physicochemical. Particulars: octanol/water.
Data set [2] deals with Transcription factor p65 (Homo sapiens) (UniProt Q04206). As to the kind of experiment: Inhibition of NFkappaB p65 subunit expression in human MDA-MB-231 cells at 1.5 uM after 48 hrs by Western blot analysis. Type of data set: cell-based. The method in brief: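 MDA-MB-231 cells were exposed to compounds for 48 h, with a vehicle-treated control. NF-κB p65 subunit levels were detected by Western blot, using β-actin as the protein loading control.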
Chain of Transcription factor p65 (Homo sapiens) (Q04206 whole entry): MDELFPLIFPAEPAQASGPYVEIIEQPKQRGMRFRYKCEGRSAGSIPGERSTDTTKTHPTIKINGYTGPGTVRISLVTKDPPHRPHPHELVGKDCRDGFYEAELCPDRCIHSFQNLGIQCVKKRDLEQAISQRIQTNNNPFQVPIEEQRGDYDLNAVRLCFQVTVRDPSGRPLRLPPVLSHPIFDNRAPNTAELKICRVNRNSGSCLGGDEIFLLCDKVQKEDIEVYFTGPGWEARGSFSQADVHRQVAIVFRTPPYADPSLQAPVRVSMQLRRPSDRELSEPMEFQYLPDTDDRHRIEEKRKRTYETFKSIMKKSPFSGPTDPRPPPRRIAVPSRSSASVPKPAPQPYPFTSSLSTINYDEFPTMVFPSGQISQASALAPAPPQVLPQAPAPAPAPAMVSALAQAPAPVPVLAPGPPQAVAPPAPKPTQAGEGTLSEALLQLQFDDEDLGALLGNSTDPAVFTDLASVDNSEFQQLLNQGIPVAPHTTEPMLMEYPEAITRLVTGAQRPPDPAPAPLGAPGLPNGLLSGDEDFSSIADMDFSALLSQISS
Background: Immunoblotting shows a protein as a band on a membrane.

SMILES strings stand for the structures. The source made the active and inactive calls. The rule behind the calls is not given here.

Consider `CC1=C/C(=N\NC(=O)c2ccncc2)c2c(O)cccc2C1=O`, for which the IC50 with MDA-MB-468 was 3300 nM; in the data set with MDA-MB-231 it was 3300 nM; in the data set on MCF7 it was 6200 nM. For the same molecule, the logP in data set [1] (read-out: logP) is 2.86. Also, in data set [2], the inhibition entry is “Active”.
For `CC1=C/C(=N\NC(=O)c2cccnc2)c2c(O)cccc2C1=O`, the IC50 was 1900 nM in the data set on MDA-MB-468, 1900 nM in the data set with MDA-MB-231 and 2700 nM in the data set on MCF7. Further, the logP in data set [1] (read-out: logP) stood at 3.13. Also, the inhibition result in data set [2] was “Active”.
For `CC1=C/C(=N\NC(=O)c2ccccc2)c2c(O)cccc2C1=O`, the values for the IC50 with MDA-MB-468, in the data set with MDA-MB-231 and in the data set with MCF7 were 2000 nM, 2100 nM and 2800 nM, respectively. The logP in data set [1] (read-out: logP) worked out at 4. Also, the inhibition entry in data set [2] is “Active”.
With `CC1=CC(=O)c2c(O)cccc2C1=O` [PLUMBAGIN], the IC50 was found to be 2500 nM in the data set on MDA-MB-468, 3500 nM in the data set with MDA-MB-231 and 5500 nM in the data set with MCF7. Also, the logP in data set [1] is reported as 0.89. Further, the inhibition entry in data set [2] was “Active”.
Consider `CC1=C/C(=N\NC(=O)c2ccccc2O)c2c(O)cccc2C1=O`, for which the IC50 in the data set on MDA-MB-468 stood at 2900 nM; in the data set with MDA-MB-231 it was 3800 nM; in the data set with MCF7, 5300 nM. Moreover, the logP in data set [1] (read-out: logP) was 4.17. For the same molecule, the inhibition result in data set [2] is “Active”.
